Columns and labels:
[1] = test system: Human immunodeficiency virus 1; test: Antiviral activity against wild type HIV1 3B infected in human C8166 cells assessed as protection against virus-induced cytopathic effect after 3 days by syncytium reduction assay; type: functional, organism-based; details: Human immunodeficiency virus 1, 3B, C8166, 72 h
Procedure, shortened: (§1)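 C8166 cells (4 × 10⁵/mL) infected at MOI 0.06 in presence of graded compound concentrations; AZT and GW678248 as drug controls. After 3 days culture, syncytia (multinucleated giant cells) counted under inverted microscope; EC50 taken as concentration blocking 50% syncytium formation. Mean of at least two separate experiments.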

[2] = test system: Human immunodeficiency virus 1; test: Antiviral activity against HIV1 A17 harbouring RT K103N/Y181C mutant infected in human C8166 cells assessed as protection against virus-induced cytopathic effect after 3 days by syncytium reduction assay; type: functional, organism-based; details: Human immunodeficiency virus 1, A17, C8166, 72 h
Procedure, shortened: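 C8166 cells (4 × 10⁵/mL) infected at M.O.I 0.06 in the presence of various compound concentrations; cultured 3 days, syncytia (multinucleated giant cells) scored under inverted microscope; EC50 = concentration blocking syncytia formation by 50%. AZT and GW678248 as drug controls. Mean of at least two separate experiments.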

C8166 = test: Cytotoxicity against human C8166 cells assessed as decrease in cell viability by MTT assay; type: functional
Procedure, shortened: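 Uninfected C8166 cells exposed to compound; viability read by MTT colorimetric assay at A570/630. CC50, the concentration reducing viable cells by 50%, taken from dose-response curve. Mean of at least two separate experiments.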

[3] = Therapeutic index, ratio of CC50 for human C8166 cells to EC50 for HIV1 A17 harbouring RT K103N/Y181C mutant infected in human C8166 cells; type: cell-based; details: read-out: Ratio CC50/EC50
Procedure, shortened: (§2)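 CC50 from MTT assay on uninfected C8166 cells (A570/630, dose-response curve, 50% viable cell reduction) divided by EC50 from 3-day syncytium reduction assay in C8166 cells (4 × 10⁵/mL) infected at M.O.I 0.06; syncytia scored microscopically. Values are means of at least two separate experiments.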

[4] = target: Human immunodeficiency virus type 1 reverse transcriptase (Human immunodeficiency virus 1, UniProt Q72547); test: Inhibition of wild type HIV1 reverse transcriptase activity using poly (rA)/oligo (dT)15 homopolymer template after 1 hr by ELISA
Procedure, shortened: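 Wild-type RT; oligo(dT) immobilized on plates, poly(rA) template, biotin-11-dUTP incorporation. Reaction: 50 mM Tris-HCl pH 8.3, 3 mM MgCl2, 75 mM KCl, 5 mM DTT, 0.13 mg/mL BSA, […]; 37 °C, 1 h. Detection by streptavidin-alkaline phosphatase and PNPP (30 min, 37 °C), stopped with 0.5 M NaOH.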

[5] = Therapeutic index, ratio of CC50 for human C8166 cells to EC50 for wild type HIV1 3B infected in human C8166 cells; type: cell-based; details: C8166 cells infected with wild type HIV1 3B, read-out: Ratio CC50/EC50; procedure, shortened: as §2
[6] = test system: Human immunodeficiency virus 2; test: Antiviral activity against HIV2 ROD infected in human C8166 cells assessed as protection against virus-induced cytopathic effect after 3 days by syncytium reduction assay; type: functional, organism-based; details: Human immunodeficiency virus 2, ISOLATE ROD, C8166, 72 h; procedure, shortened: as §1

Compound | EC50 [1] [µM] | EC50 [2] [µM] | CC50 (C8166) [µM] | selectivity ratio [3] | IC50 [4] [µM] | selectivity ratio [5] | EC50 [6] [µM]
Cc1cc(S(N)(=O)=O)ccc1NC(=O)COc1ccc(Cl)cc1C(=O)c1cc(Cl)cc(C#N)c1 | 0.000103 | 0.00028 | > 387 | > 1.37e+06 | 0.00269 | – | –
Cc1cc(S(N)(=O)=O)ccc1NC(=O)COc1ccc(Cl)cc1NC(=O)c1cccc(Cl)c1 | 0.00319 | 1.49 | 59.7 | 39.9 | – | 18700 | 52.5
Cc1cc(S(N)(=O)=O)ccc1NC(=O)COc1ccc(Cl)cc1NC(=O)c1ccccc1 | 0.00367 | 1.59 | 207 | 130 | – | 56500 | 72.1
Cc1cc(S(N)(=O)=O)ccc1NC(=O)COc1ccc(Cl)cc1NC(=O)c1ccccc1C | 0.0179 | 2.29 | 67.3 | 29.4 | – | 3750 | 55.5
Cc1cccc(C(=O)Nc2cc(Cl)ccc2OCC(=O)Nc2ccc(S(N)(=O)=O)cc2C)c1 | 0.00146 | 0.46 | 52.9 | 115 | – | 36200 | 29.6
Cc1ccc(C(=O)Nc2cc(Cl)ccc2OCC(=O)Nc2ccc(S(N)(=O)=O)cc2C)cc1 | 0.0051 | 0.93 | 54.2 | 58.2 | – | 10600 | 57.3
Cc1cc(S(N)(=O)=O)ccc1NC(=O)COc1ccc(Cl)cc1NC(=O)c1cccc(F)c1 | 0.00353 | 1.02 | 243 | 239 | – | 68800 | 186
Cc1cc(S(N)(=O)=O)ccc1NC(=O)COc1ccc(Cl)cc1NC(=O)c1ccccc1[N+](=O)[O-] | 0.0003 | 0.29 | 54.8 | 188 | – | 185000 | 11.8
Cc1cc(S(N)(=O)=O)ccc1NC(=O)COc1ccc(Cl)cc1NC(=O)c1cccc([N+](=O)[O-])c1 | 0.00066 | 0.46 | 58.8 | 128 | – | 89400 | 36.1
Cc1cc(S(N)(=O)=O)ccc1NC(=O)COc1ccc(Cl)cc1NC(=O)c1cccc(C(F)(F)F)c1 | 1.51 | 52.9 | 124 | 2.34 | – | 82 | 81.3
COc1ccc(C(=O)Nc2cc(Cl)ccc2OCC(=O)Nc2ccc(S(N)(=O)=O)cc2C)cc1 | 0.204 | 18.1 | 69.5 | 3.85 | – | 340 | 58.8
Cc1ccc(C(=O)Nc2cc(Cl)ccc2OCC(=O)Nc2ccc(S(N)(=O)=O)cc2C)c(C)c1 | 0.00056 | 0.09 | 47.6 | 543 | – | 85300 | 41.4
Cc1ccc(C)c(C(=O)Nc2cc(Cl)ccc2OCC(=O)Nc2ccc(S(N)(=O)=O)cc2C)c1 | 0.00037 | 0.14 | 79.7 | 560 | – | 213000 | 27.7
Cc1cc(C)cc(C(=O)Nc2cc(Cl)ccc2OCC(=O)Nc2ccc(S(N)(=O)=O)cc2C)c1 | 0.00116 | 0.33 | 36.5 | 110 | – | 31300 | 25.9
Cc1cc(S(N)(=O)=O)ccc1NC(=O)COc1ccc(Cl)cc1NC(=O)c1ccc(Cl)cc1Cl | 0.00297 | 0.33 | 61.1 | 187 | – | 20600 | 14.4
Cc1cc(S(N)(=O)=O)ccc1NC(=O)COc1ccc(Cl)cc1NC(=O)c1cc(Cl)ccc1Cl | 0.00234 | 0.42 | 42.1 | 100 | – | 18000 | 21.6
Cc1cc(S(N)(=O)=O)ccc1NC(=O)COc1ccc(Cl)cc1NC(=O)c1ccc(Cl)c(Cl)c1 | 0.0514 | 1.14 | 158 | 138 | – | 3060 | 55.5
Cc1cc(S(N)(=O)=O)ccc1NC(=O)COc1ccc(Cl)cc1NC(=O)c1cc(Cl)cc(Cl)c1 | 0.00027 | 0.27 | 72.4 | 268 | – | 271000 | 18
Cc1cc(S(N)(=O)=O)ccc1NC(=O)COc1ccc(Cl)cc1NC(=O)c1cc(Cl)cc(Br)c1 | 3.09 | 27.8 | 114 | 4.11 | – | 37 | 61.5
Cc1cc(S(N)(=O)=O)ccc1NC(=O)COc1ccc(Cl)cc1NC(=O)c1cc(Br)cc(Br)c1 | 0.0459 | 1.39 | 89.7 | 64.7 | – | 1950 | 56.5
Cc1cc(S(N)(=O)=O)ccc1NC(=O)COc1ccc(Cl)cc1NC(=O)/C=C/c1ccccc1 | 95.4 | 154 | 163 | 1.06 | – | 2 | 77.5
Cc1cc(S(N)(=O)=O)ccc1NC(=O)COc1ccc(Cl)cc1NC(=O)Cc1c(Cl)cccc1Cl | 249 | 241 | > 359 | > 1.49 | – | > 2 | 160
Cc1cc(S(N)(=O)=O)ccc1NC(=O)COc1ccc(Cl)cc1NC(=O)c1cccc2ccccc12 | 0.109 | 21.5 | > 382 | > 17.7 | – | > 3500 | 97.7
Cc1cc(S(N)(=O)=O)ccc1NC(=O)COc1ccc(Cl)cc1NC(=O)c1ccc2ccccc2c1 | 0.101 | 8.91 | 37.6 | 4.22 | – | 373 | 31.6
Cc1cn([C@H]2C[C@H](N=[N+]=[N-])[C@@H](CO)O2)c(=O)[nH]c1=O [ZIDOVUDINE] | – | – | 4910 | 216000 | – | 422000 | –
